Data set [1] concerns the target T1, Leucine-rich repeat serine/threonine-protein kinase 2 (Homo sapiens, UniProt Q5S007, G2019S). Put plainly: Inhibition of GST-tagged LRRK2 G2019S mutant (970 to 2527 amino acid residues) (unknown origin) assessed as inhibition of biotinylated-LRRKtide phosphorylation by HTRF assay in presence of ATP.
Data set [2] concerns the target T1, Leucine-rich repeat serine/threonine-protein kinase 2. Description: Inhibition of LRRK2 G2019S mutant (unknown origin) transfected in HEK293 cells assessed as inhibition of S935 phosphorylation. It counts as cell-based.
Data set [3] deals with Leucine-rich repeat serine/threonine-protein kinase 2 (Homo sapiens, UniProt Q5S007). Put plainly: Inhibition of wild type GST-tagged LRRK2 (970 to 2527 amino acid residues) (unknown origin) assessed as inhibition of biotinylated-LRRKtide phosphorylation by HTRF assay in presence of ATP.
Chain of Leucine-rich repeat serine/threonine-protein kinase 2 (Homo sapiens, UniProt Q5S007) (Q5S007 whole entry, the tested form may be a part): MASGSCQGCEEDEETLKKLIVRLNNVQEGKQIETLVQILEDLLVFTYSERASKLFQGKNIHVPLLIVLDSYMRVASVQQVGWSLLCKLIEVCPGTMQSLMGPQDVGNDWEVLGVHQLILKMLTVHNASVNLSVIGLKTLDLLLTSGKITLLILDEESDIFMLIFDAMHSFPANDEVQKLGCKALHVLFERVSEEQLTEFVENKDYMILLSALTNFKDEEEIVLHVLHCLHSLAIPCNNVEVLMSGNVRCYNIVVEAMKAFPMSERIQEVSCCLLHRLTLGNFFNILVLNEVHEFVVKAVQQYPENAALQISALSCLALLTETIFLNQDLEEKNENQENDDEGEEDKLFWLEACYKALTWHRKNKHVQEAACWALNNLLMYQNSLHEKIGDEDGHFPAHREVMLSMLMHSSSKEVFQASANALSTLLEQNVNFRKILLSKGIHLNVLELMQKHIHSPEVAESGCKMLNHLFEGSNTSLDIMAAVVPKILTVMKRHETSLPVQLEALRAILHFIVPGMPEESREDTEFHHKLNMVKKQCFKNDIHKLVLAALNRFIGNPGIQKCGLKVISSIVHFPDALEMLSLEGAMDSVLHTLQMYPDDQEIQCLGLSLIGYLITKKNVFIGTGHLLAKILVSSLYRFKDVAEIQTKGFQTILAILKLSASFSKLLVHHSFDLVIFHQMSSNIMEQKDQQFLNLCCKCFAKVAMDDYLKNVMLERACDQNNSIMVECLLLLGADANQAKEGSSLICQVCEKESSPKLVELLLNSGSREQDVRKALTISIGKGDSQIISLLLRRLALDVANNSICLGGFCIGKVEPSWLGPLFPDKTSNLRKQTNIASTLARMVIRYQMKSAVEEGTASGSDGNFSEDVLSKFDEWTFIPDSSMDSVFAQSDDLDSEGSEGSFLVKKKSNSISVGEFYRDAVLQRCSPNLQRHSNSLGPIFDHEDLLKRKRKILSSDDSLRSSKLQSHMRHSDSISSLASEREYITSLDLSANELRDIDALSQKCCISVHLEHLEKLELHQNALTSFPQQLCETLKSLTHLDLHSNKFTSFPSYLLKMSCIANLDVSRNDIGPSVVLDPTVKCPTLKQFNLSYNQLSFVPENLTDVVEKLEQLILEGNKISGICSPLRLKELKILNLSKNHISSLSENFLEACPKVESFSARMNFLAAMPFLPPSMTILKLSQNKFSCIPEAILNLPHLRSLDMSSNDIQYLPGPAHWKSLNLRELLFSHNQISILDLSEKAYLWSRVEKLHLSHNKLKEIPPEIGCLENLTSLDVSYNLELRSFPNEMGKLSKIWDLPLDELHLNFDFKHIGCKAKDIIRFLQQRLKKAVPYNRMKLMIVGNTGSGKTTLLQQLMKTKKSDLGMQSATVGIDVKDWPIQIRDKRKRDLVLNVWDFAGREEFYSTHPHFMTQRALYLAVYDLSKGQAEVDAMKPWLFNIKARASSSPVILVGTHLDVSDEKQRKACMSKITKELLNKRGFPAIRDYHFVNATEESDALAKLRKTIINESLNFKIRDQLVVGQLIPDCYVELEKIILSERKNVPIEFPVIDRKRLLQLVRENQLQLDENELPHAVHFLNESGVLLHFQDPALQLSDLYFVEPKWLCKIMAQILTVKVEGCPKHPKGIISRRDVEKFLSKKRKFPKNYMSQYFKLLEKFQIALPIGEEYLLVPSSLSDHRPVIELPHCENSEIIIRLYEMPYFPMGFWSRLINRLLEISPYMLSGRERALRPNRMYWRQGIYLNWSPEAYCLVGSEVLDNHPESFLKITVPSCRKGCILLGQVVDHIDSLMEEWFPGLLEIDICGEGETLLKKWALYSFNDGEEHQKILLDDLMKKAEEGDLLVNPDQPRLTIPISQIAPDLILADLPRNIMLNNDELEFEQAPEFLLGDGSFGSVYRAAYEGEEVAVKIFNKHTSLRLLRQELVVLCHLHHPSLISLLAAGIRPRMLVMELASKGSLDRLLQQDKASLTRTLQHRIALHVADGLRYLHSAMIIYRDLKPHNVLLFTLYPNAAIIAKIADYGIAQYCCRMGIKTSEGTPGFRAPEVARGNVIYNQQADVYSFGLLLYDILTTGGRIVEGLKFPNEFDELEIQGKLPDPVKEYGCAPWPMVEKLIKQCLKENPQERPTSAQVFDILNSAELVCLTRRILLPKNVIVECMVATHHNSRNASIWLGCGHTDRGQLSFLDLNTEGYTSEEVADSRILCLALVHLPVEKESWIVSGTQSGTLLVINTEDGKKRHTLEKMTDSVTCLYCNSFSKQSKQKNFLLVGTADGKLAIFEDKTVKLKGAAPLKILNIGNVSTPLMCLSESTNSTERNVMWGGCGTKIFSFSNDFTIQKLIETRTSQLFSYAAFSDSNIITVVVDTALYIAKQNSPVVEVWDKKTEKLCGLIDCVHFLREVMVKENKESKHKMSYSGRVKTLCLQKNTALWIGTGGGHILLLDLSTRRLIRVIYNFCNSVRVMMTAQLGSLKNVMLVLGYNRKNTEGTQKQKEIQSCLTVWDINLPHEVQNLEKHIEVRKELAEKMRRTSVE
For data set [4], the target named is ATP-dependent translocase ABCB1 (Homo sapiens, UniProt P08183). Put plainly: Inhibition of MDR1 (unknown origin) transfected in MDCK cells. Format: cell-based.
Another data set concerns Mus musculus. Put plainly: Inhibition of P-gp in Mdr1(a/b) knock out and P-gp competent FVB mouse at 1 mg/kg, iv. It counts as functional, organism-based. The arrangement: dose 1 mg/kg. An outline of the steps: (§1)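 FVB mice, both Mdr1a/b (-/-) and P-gp-competent wild-type, were given a single 1 mg/kg IV dose. Brain and plasma concentrations were measured 5 min after dosing. Brain uptake was expressed as the brain-to-plasma concentration ratio (Kp). In vivo P-gp efflux was assessed by comparing the knockout and wild-type strains.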

The next data set relates to Brain. Put plainly: Drug uptake in Mdr1(a/b) knock out and P-gp competent FVB mouse brain at 1 mg/kg, iv at 5 mins. The arrangement: dose 1 mg/kg, route intravenous. It counts as ADME, organism-based. The settings on record: in vivo. A digest of the protocol:
as §1

Data set [5] is described as follows: Ratio of drug level in brain to plasma in Mdr1(a/b) knock out and P-gp competent FVB mouse at 1 mg/kg, iv at 5 mins. Format: ADME, organism-based. Also noted: dose 1 mg/kg, route intravenous. To be noted: read-out: BPR. An outline of the steps: as §1
Data set [6] concerns the target Macrophage colony-stimulating factor 1 receptor (Homo sapiens, UniProt P07333). Description: Inhibition of CSF1R (unknown origin) by TR-FRET assay in presence of ATP.
Data set [7] has as its target Platelet-derived growth factor receptor alpha (Homo sapiens, UniProt P16234). Description: Inhibition of PDGFRalpha (unknown origin) by TR-FRET assay in presence of ATP.

Structures are written as SMILES. Activity calls are given as the source filed them. The calls are words filed in the database; no cut-off is given here.

T1 sequence (Q5S007 whole entry G2019S, the tested form may be a part): as the sequence (Q5S007 whole entry, the tested form may be a part) above, with G2019S counted along it
Chain of Platelet-derived growth factor receptor alpha (P16234 whole entry): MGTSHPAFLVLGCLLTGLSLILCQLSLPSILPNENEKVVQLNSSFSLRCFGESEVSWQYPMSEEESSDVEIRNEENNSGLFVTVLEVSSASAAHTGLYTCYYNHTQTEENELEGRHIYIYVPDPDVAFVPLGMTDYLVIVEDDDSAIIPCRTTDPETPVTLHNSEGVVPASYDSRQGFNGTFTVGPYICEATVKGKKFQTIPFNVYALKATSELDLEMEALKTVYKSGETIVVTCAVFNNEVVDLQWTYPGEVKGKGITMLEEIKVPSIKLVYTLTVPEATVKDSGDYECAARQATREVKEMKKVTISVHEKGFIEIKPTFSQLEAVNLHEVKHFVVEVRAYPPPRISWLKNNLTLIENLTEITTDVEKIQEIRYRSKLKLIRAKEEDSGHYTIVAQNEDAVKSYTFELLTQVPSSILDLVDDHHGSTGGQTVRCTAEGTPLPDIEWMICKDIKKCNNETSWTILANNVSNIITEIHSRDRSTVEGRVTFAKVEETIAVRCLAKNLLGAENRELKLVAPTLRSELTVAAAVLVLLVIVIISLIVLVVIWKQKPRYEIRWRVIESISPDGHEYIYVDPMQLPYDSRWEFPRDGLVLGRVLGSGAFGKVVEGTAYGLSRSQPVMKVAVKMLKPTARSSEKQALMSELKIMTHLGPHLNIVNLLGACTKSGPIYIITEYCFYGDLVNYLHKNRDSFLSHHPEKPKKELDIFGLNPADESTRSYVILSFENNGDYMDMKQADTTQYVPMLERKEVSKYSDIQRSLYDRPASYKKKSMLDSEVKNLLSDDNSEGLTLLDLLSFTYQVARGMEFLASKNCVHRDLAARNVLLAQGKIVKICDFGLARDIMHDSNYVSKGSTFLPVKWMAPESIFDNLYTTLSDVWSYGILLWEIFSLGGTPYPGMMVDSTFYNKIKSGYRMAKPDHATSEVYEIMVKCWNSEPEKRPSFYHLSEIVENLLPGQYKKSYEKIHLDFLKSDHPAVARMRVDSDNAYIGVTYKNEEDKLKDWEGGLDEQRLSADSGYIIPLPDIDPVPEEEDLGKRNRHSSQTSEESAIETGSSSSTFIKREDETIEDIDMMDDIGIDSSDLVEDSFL
Chain of Macrophage colony-stimulating factor 1 receptor (P07333 whole entry): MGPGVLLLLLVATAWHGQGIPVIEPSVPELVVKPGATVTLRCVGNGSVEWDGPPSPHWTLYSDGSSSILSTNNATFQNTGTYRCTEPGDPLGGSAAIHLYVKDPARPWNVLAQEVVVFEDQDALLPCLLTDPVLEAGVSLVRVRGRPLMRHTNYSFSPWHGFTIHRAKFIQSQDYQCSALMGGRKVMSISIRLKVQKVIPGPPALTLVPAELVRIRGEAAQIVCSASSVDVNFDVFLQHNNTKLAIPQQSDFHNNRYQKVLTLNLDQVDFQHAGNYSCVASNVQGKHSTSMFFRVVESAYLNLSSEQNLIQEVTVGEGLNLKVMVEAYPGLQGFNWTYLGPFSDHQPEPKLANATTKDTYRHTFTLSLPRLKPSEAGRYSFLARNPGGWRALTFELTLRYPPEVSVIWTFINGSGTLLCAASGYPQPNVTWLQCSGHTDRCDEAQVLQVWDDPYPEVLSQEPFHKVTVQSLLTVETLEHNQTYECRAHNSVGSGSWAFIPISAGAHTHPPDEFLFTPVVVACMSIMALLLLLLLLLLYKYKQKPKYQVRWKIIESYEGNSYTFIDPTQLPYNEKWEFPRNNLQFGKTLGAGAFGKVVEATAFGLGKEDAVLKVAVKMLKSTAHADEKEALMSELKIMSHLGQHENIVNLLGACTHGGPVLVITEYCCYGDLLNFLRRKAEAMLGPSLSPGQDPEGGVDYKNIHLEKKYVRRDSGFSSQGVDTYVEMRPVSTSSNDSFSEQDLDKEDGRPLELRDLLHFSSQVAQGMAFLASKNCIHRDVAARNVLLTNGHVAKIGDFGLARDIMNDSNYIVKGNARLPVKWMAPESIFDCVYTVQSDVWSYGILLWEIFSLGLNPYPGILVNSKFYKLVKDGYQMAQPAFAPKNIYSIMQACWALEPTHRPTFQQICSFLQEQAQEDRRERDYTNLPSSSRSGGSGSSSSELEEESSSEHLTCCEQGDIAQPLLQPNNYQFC

For the compound `CS(=O)(=O)c1ccc(-c2ccc3c(N)c(C(N)=O)nnc3c2)cc1`, the IC50 in data set [1] worked out at 0.298 µM.
For `CC[C@@H](C)Nc1c(C(N)=O)nnc2cc(-c3ccc(S(C)(=O)=O)cc3)ccc12`, the EC50 in [2] was determined as 0.073 µM. For the same compound, the half-maximal inhibitory concentration (IC50) in [3] was found to be 0.001 µM; in data set [1], 0.004 µM.
As for `CC(C)Nc1c(C(N)=O)nnc2cc(N3CCN(C)CC3)ccc12`, the IC50 in [1] is 0.059 µM.
Same read-out and setting: the figure for `CNc1c(C(N)=O)nnc2cc(-c3ccc(S(C)(=O)=O)cc3)ccc12` is 0.056 µM; for `CNC(=O)c1nnc2cc(-c3ccc(S(C)(=O)=O)cc3)ccc2c1NC(C)C` it is 0.418 µM.
With `CC(C)Nc1c(C(N)=O)nnc2cc(-c3cnsc3)ccc12`, in [2], the EC50 came out at 0.29 µM. Also, the IC50 stood at 0.014 µM in data set [3] and 0.02 µM in data set [1].
In the case of `CS(=O)(=O)c1ccc(-c2ccc3c(NC4CCOC4)c(C(N)=O)nnc3c2)cc1` (racemic), the 50% inhibitory concentration (IC50) in data set [1] is 0.053 µM.
Consider `CS(=O)(=O)c1ccc(-c2ccc3c(NC4CC4)c(C(N)=O)nnc3c2)cc1`, for which the concentration for half-maximal inhibition (IC50) worked out at 0.049 µM in [3] and 0.052 µM in [1].
In the case of `NC(=O)c1nnc2cc(-c3ccncc3)ccc2c1NCCCO`, the half-inhibitory concentration (IC50) in data set [1] came out at 0.162 µM.
`CC(C)Nc1c(C(N)=O)nnc2cc(-c3cnn(C)c3)ccc12`: the IC50 in [1] was determined as 0.012 µM.
On to `CS(=O)(=O)c1ccc(-c2ccc3c(Nc4ccccc4)c(C(N)=O)cnc3c2)cc1`, for which the half-inhibitory concentration (IC50) in data set [3] was 0.781 µM.
On to `CC(C)Nc1c(C(N)=O)nnc2cc(-c3cn[nH]c3)ccc12`, for which the 50% inhibitory concentration (IC50) in [3] was 0.012 µM; in [1], 0.018 µM.
For `C[C@@H](Nc1c(C(N)=O)nnc2cc(-c3ccncc3)ccc12)C1CC1`, the EC50 in [2] worked out at 0.062 µM. Besides, the “inhibition (INH)” value in [4] is “Active”. In the data set on Mus musculus, the inhibition entry is “Active”. In addition, the IC50 in data set [3] was determined as 0.002 µM; in data set [1] it was 0.006 µM. In addition, in the data set on Brain, the Drug uptake entry was “Active”. In data set [5], the Kp at 5 min is 1.5.
For `CS(=O)(=O)c1ccc(-c2ccc3c(NC4CCOCC4)c(C(N)=O)nnc3c2)cc1`, in [1], the IC50 amounted to 0.032 µM.
In the case of `Cc1c(-c2ccncc2)ccc2c(NC(C)C)c(C(N)=O)nnc12`, the half-inhibitory concentration (IC50) in data set [3] is 3.2 µM; in data set [1], 2.51 µM.
Take `CS(=O)(=O)c1ccc(-c2ccc3c(NCC4CC4)c(C(N)=O)nnc3c2)cc1`: in data set [1], the IC50 is 0.027 µM.
The same measure, in the same setting: the figure for `NC(=O)c1nnc2cc(-c3ccncc3)ccc2c1NCCO` is 0.264 µM; for `CNC(=O)c1nnc2cc(-c3ccc(S(C)(=O)=O)cc3)ccc2c1N[C@H](C)C1CC1` it is 0.247 µM.
With `CC(C)Nc1c(C(N)=O)nnc2ccc(-c3cnn(C)c3)cc12`, the IC50 in data set [1] turned out to be 0.425 µM.
The same measure, in the same setting: the figure for `CCNc1c(C(N)=O)nnc2cc(-c3ccc(S(C)(=O)=O)cc3)ccc12` is 0.055 µM.
As for `CC(C)Nc1c(C(N)=O)nnc2cc(-c3ccc(S(C)(=O)=O)cc3)ccc12`, the half-maximal effective concentration (EC50) in data set [2] was determined as 0.218 µM. For the same compound, the IC50 in [6] is 0.012 µM; in [7], 0.262 µM; in [1], 0.027 µM.
